Measurements: ChEMBL document CHEMBL1150387, “Development and experimental validation of a docking strategy for the generation of kinase-targeted libraries” (J Med Chem, 2008)

What was measured:
[1] = target: Insulin-like growth factor 1 receptor (Homo sapiens) (UniProt P08069); assay: Inhibition of IGF1R at 10 uM by HTRF assay relative to control
In short: (§1)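 HTRF kinase assay, one panel of kinases. Inhibitor stock 50 µM in 100% DMSO; tested at 10 µM. ATP and substrate at final levels near Km. Final buffer: 50 mM Hepes/NaOH pH 7.4, 40 µM Na3VO4, 0.005% Tween-20, 1 mM DTT, MnCl2 or MgCl2 at kinase-dependent levels. Started by adding ATP/substrate. Reaction run at room temperature, time varied by kinase. Detection mix in 50 mM Hepes pH 7.4, 0.1% BSA, 150 mM KF, incubated ≥1 h at room temperature. Activity expressed as % of uninhibited control; n=2.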

[2] = target: T1, Ephrin type-B receptor 4 (Homo sapiens) (UniProt P54760); assay: Inhibition of EphB4 at 10 uM by HTRF assay relative to control; in short: as §1
T1 sequence (whole entry): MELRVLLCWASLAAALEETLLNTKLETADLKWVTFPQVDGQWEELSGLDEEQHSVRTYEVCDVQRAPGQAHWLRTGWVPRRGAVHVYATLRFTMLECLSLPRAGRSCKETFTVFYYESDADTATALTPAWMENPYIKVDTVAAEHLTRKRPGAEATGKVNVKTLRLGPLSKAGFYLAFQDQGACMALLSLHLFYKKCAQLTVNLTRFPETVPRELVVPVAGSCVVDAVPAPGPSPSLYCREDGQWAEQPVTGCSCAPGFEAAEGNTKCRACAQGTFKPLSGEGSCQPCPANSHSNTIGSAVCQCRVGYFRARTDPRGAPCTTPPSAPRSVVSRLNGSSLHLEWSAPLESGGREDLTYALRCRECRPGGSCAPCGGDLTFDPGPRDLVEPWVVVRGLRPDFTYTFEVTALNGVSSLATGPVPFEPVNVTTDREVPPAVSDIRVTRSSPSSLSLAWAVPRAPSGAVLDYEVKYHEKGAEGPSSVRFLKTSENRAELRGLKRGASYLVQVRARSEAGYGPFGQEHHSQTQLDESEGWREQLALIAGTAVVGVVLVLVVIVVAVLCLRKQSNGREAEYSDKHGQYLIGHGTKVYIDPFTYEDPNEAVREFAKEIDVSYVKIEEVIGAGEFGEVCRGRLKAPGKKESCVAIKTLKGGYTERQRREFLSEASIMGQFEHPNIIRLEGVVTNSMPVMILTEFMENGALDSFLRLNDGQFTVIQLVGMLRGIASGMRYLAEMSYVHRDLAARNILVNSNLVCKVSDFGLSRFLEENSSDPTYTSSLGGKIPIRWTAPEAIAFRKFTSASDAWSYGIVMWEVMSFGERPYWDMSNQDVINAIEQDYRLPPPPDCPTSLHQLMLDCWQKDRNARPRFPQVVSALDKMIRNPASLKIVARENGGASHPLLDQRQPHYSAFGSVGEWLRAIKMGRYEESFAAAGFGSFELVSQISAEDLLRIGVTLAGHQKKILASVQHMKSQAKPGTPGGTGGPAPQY

[3] = target: Mitogen-activated protein kinase 14 (Homo sapiens) (UniProt Q16539); assay: Inhibition of p38alpha at 10 uM by HTRF assay relative to control; in short: as §1
[4] = target: Mitogen-activated protein kinase 8 (Homo sapiens) (UniProt P45983); assay: Inhibition of JNK1 at 10 uM by HTRF assay relative to control; in short: as §1
[5] = target: Mitogen-activated protein kinase 1 (Homo sapiens) (UniProt P28482); assay: Inhibition of ERK2 at 10 uM by HTRF assay relative to control; in short: as §1
[6] = target: T2, Calcium/calmodulin-dependent protein kinase type IV (Homo sapiens) (UniProt Q16566); assay: Inhibition of CaMK4 at 10 uM by HTRF assay relative to control; in short: as §1
T2 sequence (whole entry): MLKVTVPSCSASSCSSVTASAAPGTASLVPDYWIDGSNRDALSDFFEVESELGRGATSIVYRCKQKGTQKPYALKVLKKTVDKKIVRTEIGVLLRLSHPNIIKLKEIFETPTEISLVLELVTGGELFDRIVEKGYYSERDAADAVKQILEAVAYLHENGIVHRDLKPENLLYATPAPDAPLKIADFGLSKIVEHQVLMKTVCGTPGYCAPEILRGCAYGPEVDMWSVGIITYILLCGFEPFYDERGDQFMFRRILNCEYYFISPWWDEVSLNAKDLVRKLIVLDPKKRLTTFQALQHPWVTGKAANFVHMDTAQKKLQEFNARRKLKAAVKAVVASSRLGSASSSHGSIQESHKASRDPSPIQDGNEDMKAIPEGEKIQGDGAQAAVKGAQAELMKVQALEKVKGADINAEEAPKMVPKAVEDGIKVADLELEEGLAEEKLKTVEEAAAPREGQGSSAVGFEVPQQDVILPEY

[7] = Inhibition of AMPKalpha at 10 uM by HTRF assay relative to control; in short: as §1
[8] = target: Protein kinase C alpha type (Homo sapiens) (UniProt P17252); assay: Inhibition of PKCalpha at 10 uM by HTRF assay relative to control; in short: as §1
[9] = Inhibition of PKA at 10 uM by HTRF assay relative to control; in short: as §1
[10] = target: T3, Tyrosine-protein kinase ZAP-70 (Homo sapiens) (UniProt P43403); assay: Inhibition of ZAP70 at 10 uM by HTRF assay relative to control; in short: as §1
T3 sequence (whole entry): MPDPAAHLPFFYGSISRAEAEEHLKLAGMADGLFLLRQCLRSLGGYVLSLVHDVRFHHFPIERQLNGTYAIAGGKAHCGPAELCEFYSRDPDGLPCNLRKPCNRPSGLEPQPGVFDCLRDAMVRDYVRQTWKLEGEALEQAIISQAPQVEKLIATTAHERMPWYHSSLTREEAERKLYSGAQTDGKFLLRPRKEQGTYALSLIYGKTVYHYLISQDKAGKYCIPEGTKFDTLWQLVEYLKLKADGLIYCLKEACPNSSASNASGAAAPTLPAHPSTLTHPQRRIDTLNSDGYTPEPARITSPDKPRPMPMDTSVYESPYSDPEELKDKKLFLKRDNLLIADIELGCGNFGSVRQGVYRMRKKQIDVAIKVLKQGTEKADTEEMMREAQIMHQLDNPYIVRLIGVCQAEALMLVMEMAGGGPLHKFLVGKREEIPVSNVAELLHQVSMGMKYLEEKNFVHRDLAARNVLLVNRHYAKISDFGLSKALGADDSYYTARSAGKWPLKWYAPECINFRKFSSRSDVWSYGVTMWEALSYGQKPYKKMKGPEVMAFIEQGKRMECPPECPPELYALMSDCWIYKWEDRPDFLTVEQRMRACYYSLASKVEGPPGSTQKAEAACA

[11] = target: Proto-oncogene tyrosine-protein kinase Src (Homo sapiens) (UniProt P12931); assay: Inhibition of Src at 10 uM by HTRF assay relative to control; in short: as §1
[12] = target: Tyrosine-protein kinase ABL1 (Homo sapiens) (UniProt P00519); assay: Inhibition of Abl at 10 uM by HTRF assay relative to control; in short: as §1
Chain of Tyrosine-protein kinase ABL1 (Homo sapiens) (P00519 whole entry): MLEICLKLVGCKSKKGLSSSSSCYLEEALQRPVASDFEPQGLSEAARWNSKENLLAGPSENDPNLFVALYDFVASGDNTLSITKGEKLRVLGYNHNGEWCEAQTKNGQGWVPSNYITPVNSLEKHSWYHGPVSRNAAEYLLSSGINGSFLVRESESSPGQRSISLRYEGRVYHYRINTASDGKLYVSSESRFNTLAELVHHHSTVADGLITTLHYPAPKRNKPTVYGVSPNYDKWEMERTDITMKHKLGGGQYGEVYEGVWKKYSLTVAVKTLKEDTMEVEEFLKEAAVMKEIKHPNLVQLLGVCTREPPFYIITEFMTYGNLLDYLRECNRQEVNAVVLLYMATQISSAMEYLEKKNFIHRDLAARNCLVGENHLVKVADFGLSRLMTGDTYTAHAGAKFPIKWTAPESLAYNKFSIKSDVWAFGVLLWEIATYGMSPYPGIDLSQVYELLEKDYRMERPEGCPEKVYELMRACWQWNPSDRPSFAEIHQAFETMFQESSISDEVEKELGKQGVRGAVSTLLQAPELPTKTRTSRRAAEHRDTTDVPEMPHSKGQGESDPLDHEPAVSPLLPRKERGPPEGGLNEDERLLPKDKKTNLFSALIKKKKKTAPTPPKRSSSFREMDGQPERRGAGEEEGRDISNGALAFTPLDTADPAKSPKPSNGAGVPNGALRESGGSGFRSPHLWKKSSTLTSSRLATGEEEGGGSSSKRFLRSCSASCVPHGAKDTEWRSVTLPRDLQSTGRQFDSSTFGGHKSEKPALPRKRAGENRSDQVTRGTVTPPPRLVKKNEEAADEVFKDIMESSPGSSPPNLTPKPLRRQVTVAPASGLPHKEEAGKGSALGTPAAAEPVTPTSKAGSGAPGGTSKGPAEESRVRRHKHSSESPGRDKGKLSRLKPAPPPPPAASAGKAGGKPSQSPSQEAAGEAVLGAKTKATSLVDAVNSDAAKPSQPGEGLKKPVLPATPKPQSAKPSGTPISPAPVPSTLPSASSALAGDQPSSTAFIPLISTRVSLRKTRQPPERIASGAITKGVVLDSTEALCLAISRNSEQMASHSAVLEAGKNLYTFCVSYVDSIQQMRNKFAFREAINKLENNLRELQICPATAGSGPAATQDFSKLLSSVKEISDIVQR

Chain of Mitogen-activated protein kinase 1 (Homo sapiens) (P28482 whole entry): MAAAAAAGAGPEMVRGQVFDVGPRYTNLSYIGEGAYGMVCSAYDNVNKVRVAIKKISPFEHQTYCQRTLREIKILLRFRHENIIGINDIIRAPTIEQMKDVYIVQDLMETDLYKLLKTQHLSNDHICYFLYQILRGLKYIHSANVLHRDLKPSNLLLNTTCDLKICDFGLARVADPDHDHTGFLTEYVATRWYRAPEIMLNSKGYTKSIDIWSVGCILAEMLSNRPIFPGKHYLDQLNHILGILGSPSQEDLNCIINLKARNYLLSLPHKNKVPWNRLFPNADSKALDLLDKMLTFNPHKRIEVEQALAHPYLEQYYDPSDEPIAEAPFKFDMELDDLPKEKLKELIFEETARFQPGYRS
Chain of Proto-oncogene tyrosine-protein kinase Src (Homo sapiens) (P12931 2-536 limits assumed): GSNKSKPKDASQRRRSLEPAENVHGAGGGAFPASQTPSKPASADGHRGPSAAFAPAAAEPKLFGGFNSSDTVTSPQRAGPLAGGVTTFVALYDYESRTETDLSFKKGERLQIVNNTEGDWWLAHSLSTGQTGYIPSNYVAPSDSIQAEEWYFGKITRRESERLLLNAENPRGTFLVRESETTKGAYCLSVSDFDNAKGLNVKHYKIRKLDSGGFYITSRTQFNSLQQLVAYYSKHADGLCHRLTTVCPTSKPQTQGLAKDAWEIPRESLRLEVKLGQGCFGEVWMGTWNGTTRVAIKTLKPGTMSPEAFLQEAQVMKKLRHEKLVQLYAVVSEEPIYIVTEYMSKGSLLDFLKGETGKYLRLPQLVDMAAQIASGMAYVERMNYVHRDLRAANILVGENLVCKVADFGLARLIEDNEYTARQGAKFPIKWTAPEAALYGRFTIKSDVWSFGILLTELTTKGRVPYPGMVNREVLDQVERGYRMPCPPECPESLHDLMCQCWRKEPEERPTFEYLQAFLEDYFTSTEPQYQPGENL
Chain of Mitogen-activated protein kinase 14 (Homo sapiens) (Q16539 whole entry): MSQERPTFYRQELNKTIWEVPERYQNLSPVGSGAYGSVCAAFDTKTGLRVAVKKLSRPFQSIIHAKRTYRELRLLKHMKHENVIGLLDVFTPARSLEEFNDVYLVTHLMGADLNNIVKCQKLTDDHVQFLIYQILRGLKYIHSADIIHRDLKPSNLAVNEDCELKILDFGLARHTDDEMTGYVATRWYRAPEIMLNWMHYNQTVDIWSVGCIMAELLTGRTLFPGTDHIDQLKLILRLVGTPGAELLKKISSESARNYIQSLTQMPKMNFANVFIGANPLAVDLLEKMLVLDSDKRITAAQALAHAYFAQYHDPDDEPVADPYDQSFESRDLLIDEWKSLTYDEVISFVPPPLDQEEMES
Chain of Mitogen-activated protein kinase 8 (Homo sapiens) (P45983 whole entry): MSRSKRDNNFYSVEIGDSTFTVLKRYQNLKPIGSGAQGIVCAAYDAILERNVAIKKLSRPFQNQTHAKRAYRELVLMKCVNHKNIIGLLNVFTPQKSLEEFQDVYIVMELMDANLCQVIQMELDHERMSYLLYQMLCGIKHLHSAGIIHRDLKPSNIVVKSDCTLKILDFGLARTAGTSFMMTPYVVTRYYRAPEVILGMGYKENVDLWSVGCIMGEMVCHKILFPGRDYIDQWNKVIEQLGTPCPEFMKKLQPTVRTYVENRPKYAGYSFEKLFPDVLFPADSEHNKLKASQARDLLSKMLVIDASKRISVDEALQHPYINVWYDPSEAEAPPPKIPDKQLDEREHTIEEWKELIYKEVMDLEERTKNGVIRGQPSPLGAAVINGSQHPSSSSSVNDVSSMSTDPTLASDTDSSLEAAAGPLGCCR
Chain of Insulin-like growth factor 1 receptor (Homo sapiens) (P08069 31-736 limits assumed): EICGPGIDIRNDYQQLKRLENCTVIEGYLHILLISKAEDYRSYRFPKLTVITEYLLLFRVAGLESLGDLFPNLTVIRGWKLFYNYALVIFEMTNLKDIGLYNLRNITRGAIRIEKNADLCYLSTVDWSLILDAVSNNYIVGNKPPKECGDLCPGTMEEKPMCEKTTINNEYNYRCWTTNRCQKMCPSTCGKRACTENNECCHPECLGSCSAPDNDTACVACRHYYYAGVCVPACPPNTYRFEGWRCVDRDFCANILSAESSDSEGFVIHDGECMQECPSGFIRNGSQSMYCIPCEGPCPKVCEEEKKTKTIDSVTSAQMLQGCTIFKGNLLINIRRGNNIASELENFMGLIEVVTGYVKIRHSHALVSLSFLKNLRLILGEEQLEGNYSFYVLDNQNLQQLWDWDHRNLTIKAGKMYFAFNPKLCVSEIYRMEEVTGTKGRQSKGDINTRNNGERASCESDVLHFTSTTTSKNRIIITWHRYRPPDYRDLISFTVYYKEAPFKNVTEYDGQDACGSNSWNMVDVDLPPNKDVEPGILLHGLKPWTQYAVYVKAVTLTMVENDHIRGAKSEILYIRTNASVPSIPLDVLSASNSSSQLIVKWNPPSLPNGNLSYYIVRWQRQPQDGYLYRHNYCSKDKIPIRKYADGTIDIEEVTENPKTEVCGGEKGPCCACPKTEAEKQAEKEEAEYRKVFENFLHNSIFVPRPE
Chain of Insulin-like growth factor 1 receptor (Homo sapiens) (P08069 741-1367 limits assumed): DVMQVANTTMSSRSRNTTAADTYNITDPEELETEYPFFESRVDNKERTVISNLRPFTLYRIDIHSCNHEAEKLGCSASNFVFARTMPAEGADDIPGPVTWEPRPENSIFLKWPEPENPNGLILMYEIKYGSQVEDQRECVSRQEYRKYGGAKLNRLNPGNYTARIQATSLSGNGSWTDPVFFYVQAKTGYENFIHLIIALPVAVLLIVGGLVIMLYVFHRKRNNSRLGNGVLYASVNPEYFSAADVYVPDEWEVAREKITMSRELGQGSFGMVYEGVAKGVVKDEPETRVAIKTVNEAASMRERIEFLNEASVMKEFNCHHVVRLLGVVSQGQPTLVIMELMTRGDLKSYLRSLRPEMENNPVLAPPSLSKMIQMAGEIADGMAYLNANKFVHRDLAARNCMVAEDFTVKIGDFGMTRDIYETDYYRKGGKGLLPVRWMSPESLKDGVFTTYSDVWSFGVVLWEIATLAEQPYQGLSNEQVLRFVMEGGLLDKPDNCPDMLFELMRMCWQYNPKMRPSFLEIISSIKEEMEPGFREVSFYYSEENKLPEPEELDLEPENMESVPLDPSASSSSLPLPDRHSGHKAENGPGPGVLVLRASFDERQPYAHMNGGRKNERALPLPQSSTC

Compound | inhibition [1] [%] | inhibition [2] [%] | inhibition [3] [%] | inhibition [4] [%] | inhibition [5] [%] | inhibition [6] [%] | inhibition [7] [%] | inhibition [8] [%] | inhibition [9] [%] | inhibition [10] [%] | inhibition [11] [%] | inhibition [12] [%]
Cc1cccc(N(C)c2cc(N3CCN(C(=O)Cc4c[nH]c5ccccc45)CC3)ncn2)c1 | 0 | 0 | 6 | 9 | 5 | 0 | 3 | 0 | 0 | 2 | 0 | 6
Cc1cccc(N(C)c2cc(Nc3ccc(CC(=O)Nc4ccc5ncsc5c4)cc3)ncn2)c1 | 0 | 0 | 57 | 7 | 2 | 0 | 0 | 0 | 0 | 5 | 6 | 18
CN(CCc1ccccn1)C(=O)[C@@H]1CCCN1c1nccc(Nc2ccccc2)n1 | 0 | 0 | 0 | 0 | 3 | 0 | 0 | 1 | 0 | 3 | 0 | 8
Nc1nc(N2CCOCC2)cc(N2CCC(C(=O)NCCc3ccc(O)cc3)CC2)n1 | 0 | 0 | 8 | 4 | 11 | 0 | 12 | 0 | 0 | 2 | 2 | 6
CN(CCCn1ccnc1)C(=O)[C@@H]1CCCN1c1nccc(Nc2ccccc2)n1 | 0 | 0 | 1 | 0 | 0 | 0 | 15 | 0 | 0 | 3 | 8 | 2
COC[C@@H]1CCCN1C(=O)[C@@H]1CCCN1c1nccc(Nc2ccccc2)n1 | 0 | 0 | 0 | 0 | 0 | 0 | 15 | 0 | 0 | 6 | 0 | 3
Cc1cccc(N(C)c2cc(Nc3cccc(C(=O)NCc4ccc(N(C)C)cc4)c3)ncn2)c1 | 0 | 4 | 0 | 0 | 3 | 0 | 0 | 0 | 0 | 4 | 4 | 11
Cc1cccc(Nc2nccc3c2CN(C(=O)c2cc(C)n(C)c2C)CC3)c1 | 0 | 0 | 0 | 0 | 6 | 0 | 1 | 1 | 0 | 4 | 0 | 0
O=C(NCCc1ccc(O)cc1)c1cccc(Nc2nccc(Nc3ccc4ncsc4c3)n2)c1 | 2 | 0 | 9 | 55 | 0 | 0 | 8 | 0 | 0 | 3 | 71 | 11
